Assay results published in ChEMBL document CHEMBL1142455, “Synthesis and biological evaluation of immunosuppressive agent DZ2002 and its stereoisomers” (Bioorg Med Chem, 2008).
Active and inactive are the calls of the source. The rule behind the calls is not given here.

Columns and labels:
[1] = Inhibition of rabbit erythrocyte SAHase by DTNB-coupled assay; parameters: species or system Oryctolagus cuniculus
Procedure, shortened: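 SAHase hydrolytic activity was measured by DTNB-coupled assay. Enzyme and compound were preincubated in phosphate buffer, pH 8.0, for 10 min before the reaction was started.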

Splenic lymphocyte = assay: Immunosuppressive activity in BALB/c mouse splenic lymphocytes co-cultured with C57BL/6 mouse splenic lymphocytes assessed as inhibition of cell proliferation after 72 hrs by mixed lymphocyte reaction assay; format: functional, cell-based
Procedure, shortened: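 Stimulator BALB/c splenic lymphocytes (1 × 10⁷ cells/mL) were γ-irradiated with ⁶⁰Co for 7 min. They were co-cultured with fresh C57BL/6 splenic responder lymphocytes and compound at 25, 50 or 100 μM in RPMI 1640 with FCS for 72 h at 37 °C under 5% CO₂. Cells were then pulsed with [³H]thymidine for another 24 h to read proliferation.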

[2] = Cytotoxicity against BALB/c mouse splenic lymphocytes co-cultured with C57BL/6 mouse splenic lymphocytes assessed as reduction of cell viability after 72 hrs; format: cell-based, Splenic lymphocyte; conditions: BALB/c and C57BL/6, mouse

| IC50 [1] [µM] | Structure (SMILES) | Activity (Splenic lymphocyte) | CC50 at 72 h [2] [mM] |
| --- | --- | --- | --- |
| 21.2 | COC(=O)[C@@H](O)CCn1cnc2c(N)ncnc21 | Active | > 1 |
| 194 | COC(=O)C(=O)CCn1cnc2c(N)ncnc21 | Active | > 1 |
| 24.4 | COC(=O)C(O)CCn1cnc2c(N)ncnc21 (racemic) | Active | > 1 |
| 61.3 | COC(=O)[C@H](O)CCn1cnc2c(N)ncnc21 | Active | > 1 |
